Data on one compound can be found in paper PMC4809803 (Oncogene, 2015).

Experiment [1] relates to HCD-57 cells expressing FLT3-ITD. As to the kind of experiment: XTT cell viability assay, transformed HCD-57. The class given is cell-based, murine. The note with it: 48 hours. Background: Tetrazolium assays rely on reduction of a dye to a coloured formazan, in cell work by metabolically active cells.
Experiment [2] concerns HCD-57 cells expressing FLT3-D835Y. As to the kind of experiment: XTT cell viability assay, transformed HCD-57. The class given is cell-based, murine. The settings on record: 48 hours.
The subject of experiment [3] is HCD-57 cells expressing FLT3-D835H. The experiment can be described thus: XTT cell viability assay, transformed HCD-57. The class given is cell-based, murine. The note with it: 48 hours.
The subject of experiment [4] is parent HCD-57 cells. As to the kind of experiment: XTT cell viability assay, parent HCD-57. The class given is cell-based, murine. The settings on record: 48 hours, with EPO.
Experiment [5] deals with FLT3 signaling in FLT3-ITD-transformed HCD-57 cells. As to the kind of experiment: Cell signaling western blot. It counts as cell-based, murine. The settings on record: 3 hours. The method in brief: (§1)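 EPO-independent retrovirally transformed HCD-57 cells were treated with the indicated inhibitor concentrations for 3 h. They were lysed in whole-cell buffer (25 mM β-glycerophosphate pH 7.3, EDTA/EGTA, 1% Triton X-100, 0.1 M NaCl, 1 mM vanadate, protease inhibitors) and cleared at 13 000×g. Equal total protein was run on SDS gels and immunoblotted for pFLT3 (pY591), pERK1/2 (pT202/pY204), pAKT (pS473), total FLT3/ERK/AKT and GAPDH.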

The subject of experiment [6] is FLT3 signaling in FLT3-D835Y-transformed HCD-57 cells. As to the kind of experiment: Cell signaling western blot. It counts as cell-based, murine. The note with it: 3 hours. Summed up:
as §1
In general terms: Immunoblotting shows a protein as a band on a membrane.

Experiment [7] concerns FLT3-ITD-transformed HCD-57 cells. As to the kind of experiment: Apoptosis assay, annexin V and propidium iodide. The class given is cell-based, murine. The note with it: 100 and 500 nM, 24 hours.
Experiment [8] relates to FLT3-D835Y-transformed HCD-57 cells. As to the kind of experiment: Apoptosis assay, annexin V and propidium iodide. It counts as cell-based, murine. The settings on record: 100 and 500 nM, 24 hours.
Experiment [9] relates to parent HCD-57 cells. The experiment can be described thus: Apoptosis assay, annexin V and propidium iodide. It counts as cell-based, murine. The note with it: 100 and 500 nM, 24 hours, cultured with EPO.
The test system of experiment [10] is FLT3-ITD-transformed HCD-57 cells. The experiment can be described thus: Cell cycle analysis, propidium iodide. The class given is cell-based, murine. The settings on record: 100 and 500 nM, 24 hours.
Experiment [11] concerns FLT3-D835Y-transformed HCD-57 cells. The experiment can be described thus: Cell cycle analysis, propidium iodide. It counts as cell-based, murine. The note with it: 100 and 500 nM, 24 hours.
Experiment [12] has as its system HCD-57 cells transformed with JAK2V617F. The note with it: XTT, 48 hours.

`CNC(=O)c1cc(Oc2ccc(NC(=O)Nc3ccc(Cl)c(C(F)(F)F)c3)cc2)ccn1` [sorafenib]: the “effect on cell growth/viability” value in experiment [1] is “strongly inhibited”; in experiment [2] it was “far less active”; in experiment [3] it was “far less active”. Also, the “effect on cell viability” value (with parent HCD-57 cells [4]; in [12]) was “far less active” throughout. Besides, the “phosphorylation of FLT3, ERK and Akt” value in [5] was “strong inhibitory effect”; in [6] it was “much less effective”. Further, the “percentage of apoptotic and necrotic cells” value was “potent to induce apoptosis and necrosis” in experiment [7]; “no effect” in experiment [8]. Also, in the experiment with parent HCD-57 cells [9], the apoptosis entry was “neither JI6 nor sorafenib displayed significant effects”. In addition, the “cell cycle distribution (G1, S+G2)” value in [10] and in experiment [11] was “exhibited such an effect only on the FLT3-ITD cells” throughout.
